Compound activity deposited in PubChem by several laboratories.
GSK3 alpha inh: blocks human GSK-3 alpha kinase. ADP-Glo luminescence, 60 min. actives 0.1% (n = 320,000). P49840. inhibition, % at 10 µM;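 active = more than half of replicates show inhibition above 20%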;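 note: GST-tagged GSK-3 alpha with peptide substrate and 25 µM ATP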
GSK3B inh: blocks human GSK3beta kinase activity | P49841 | GST-GSK3beta kinase, ADP-Glo luminescence, 60 min; hits give low values | activity score (negative = inhibition), % at 10 µM | actives 0.038% (n = 300,000) | AID 2097;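 active = more than half of replicate wells score below -50%, meaning over 50% inhibition versus plate controls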
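Assay system: GST-tagged human GSK3beta kinase, cell-free; Input: 1.6 ng GSK3beta; Medium: Tris/MgCl2 kinase buffer; Timing: 60 min enzyme reaction, room temperature; Signal: ADP-Glo luminescence quantifying ADP generated by kinase; Evaluation: score relative to plate controls; Benchmarks: DMSO neutral wells and GW8510 at 20 µM as positive.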
LANA-H2B inh: blocks KSHV LANA binding to histone H2A/H2B; cell-free LANA-H2A/H2B peptide, fluorescence polarization; inhibition, % (test concentration not listed); actives 0.6% (n = 320,000); AID 2629; in the data active = inhibition mostly above about 10%, no sharp cut-off; inactive = mostly below about 6.7%
STK33 inh: blocks human STK33 kinase activity; Q9BYT3; purified STK33, MBP phosphorylation, ADP-Glo luminescence; inhibition, % at 10 µM; actives 0.073% (n = 320,000); AID 2661;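 active = inhibition at or above 25%, using the most active replicate where run in duplicate; inactive = inhibition below 25%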
Target sequence (Q9BYT3 whole entry, looked up): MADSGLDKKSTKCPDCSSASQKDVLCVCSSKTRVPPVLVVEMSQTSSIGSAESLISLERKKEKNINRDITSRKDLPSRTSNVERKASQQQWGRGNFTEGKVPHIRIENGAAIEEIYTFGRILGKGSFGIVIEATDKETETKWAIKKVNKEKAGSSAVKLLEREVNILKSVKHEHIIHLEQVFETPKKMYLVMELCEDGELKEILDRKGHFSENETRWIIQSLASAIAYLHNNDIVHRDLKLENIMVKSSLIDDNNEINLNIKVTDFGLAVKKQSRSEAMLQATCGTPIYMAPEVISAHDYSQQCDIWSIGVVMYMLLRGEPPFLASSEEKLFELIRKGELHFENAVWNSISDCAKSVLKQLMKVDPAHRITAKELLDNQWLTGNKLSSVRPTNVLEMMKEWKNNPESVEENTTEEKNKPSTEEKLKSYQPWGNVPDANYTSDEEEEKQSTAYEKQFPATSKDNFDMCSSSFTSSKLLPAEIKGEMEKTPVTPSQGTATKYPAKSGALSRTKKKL
Hep lipid drop: modulators of hepatic lipid droplet formation; inhibition, % at 6.5 µM; AID 1656; AML12 mouse hepatocytes, oleate lipid droplets, BODIPY imaging; actives 0.4% (n = 240,000);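 active = lipid droplet intensity inhibited by at least 50%, with more than 500 cells counted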
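Assay system: AML12 mouse liver cells | Compound dosing: One dose, 6.5 µM compound | Read-out basis: Droplet intensity reduction, % inhibition | Measured by: Fluorescence imaging, 20x objective, two fields per well | Schedule: Overnight treatment with compound plus oleate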
TAG inh: triacylglycerol accumulation inhibition | AID 651582 | inhibition, % at 12.5 µM | H9c2 cells, Nile Red lipid (TAG) fluorescence; cells loaded with 200 µM oleic acid | actives 0.66% (n = 230,000);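 active = pattern-corrected inhibition of lipid staining of at least 50% with the nuclear-stain viability signal not falling by more than 50%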
Each line names hits and unclear results; the compound was inactive in the other large screens; ! = not active in a repeat. The list is not random: actives were taken first. Their share in the collection is about 1.3%.

CCOc1ccccc1C(=O)OCC(=O)Nc1cc(Cl)ccc1Oc1ccccc1	none (no result: TAG inh)
CCOCCCNC(=O)c1ccc(NC(=O)C2=CSCCO2)cc1	none (no result: TAG inh)
O=C(NNC(=O)C1CCCN(c2ncccn2)C1)c1ccncc1 (centres undefined)	LANA-H2B inh 12 (no result: TAG inh)
CCNc1c2c3c(cccc3n(C)c1=O)C(=O)c1ccccc1-2	LANA-H2B inh 44 (no result: Hep lipid drop, TAG inh)
CC[C@]12CCCN3CCc4c(n(c5ccccc45)C(=O)C1)[C@@H]32	none (no result: GSK3B inh, Hep lipid drop)
CS(=O)(=O)N1CCN(C(=O)c2ccc3c(c2)OCCO3)CC1	none
CCN(c1c(C)n(C)n(-c2ccccc2)c1=O)S(C)(=O)=O	none
Cc1onc(-c2c(F)cccc2Cl)c1C(=O)OCC(=O)c1c[nH]c2ccccc12	LANA-H2B inh 29
CC(C)CN(C)Cc1c(C(=O)N2CCc3ccccc3C2)nc2ccc(Cl)cn12	LANA-H2B inh 17
CCCn1c(=N)c(C#N)cc2c(=O)n3ccccc3nc21	LANA-H2B inh 13 (no result: TAG inh)
COc1ccc(-c2csc3ncn(CC(=O)N4CCOCC4)c(=O)c23)cc1	LANA-H2B inh 16
COc1ccc(NC(=O)CN(C)C(=O)C(Sc2ccccc2)c2ccccc2)cc1 (centres undefined)	LANA-H2B inh 60.0 (no result: GSK3B inh, Hep lipid drop)
C[N+](C)(C)c1ccc(/C=N/Nc2nc(Cl)c(C#N)c(Cl)c2Cl)cc1	LANA-H2B inh 54.3 (no result: TAG inh)
Cc1ccc2c(c1)c1c(n2CC(O)Cn2ccnc2C)C(=O)CCC1 (centres undefined)	none
Cc1ccc2oc(=O)cc(CN3CCC(C)CC3)c2c1	none (no result: Hep lipid drop)
Cn1c(NCCc2ccccc2)cc(=O)n(C)c1=O	none (no result: GSK3 alpha inh, Hep lipid drop)
CCOc1ccc(CCNC(=O)CSc2nn(-c3ccc(C)c(Cl)c3)c(=S)s2)cc1OCC	Hep lipid drop 69.7 (no result: TAG inh)
O=C(CSc1nc(-c2ccccc2)c(-c2ccccc2)o1)N1CCCCC1	none (no result: GSK3 alpha inh, GSK3B inh, LANA-H2B inh, STK33 inh, Hep lipid drop)
COC(=O)C1CCN(C(=O)c2ccc(SC)cc2OC)CC1	LANA-H2B inh 12.4 (no result: Hep lipid drop, TAG inh)
COc1ccc(-c2nn(-c3ccccc3)cc2/C=N/O)cc1OC	GSK3 alpha inh 73, GSK3B inh -56 (no result: Hep lipid drop, TAG inh)
COc1cc(/C=N/NC(=O)c2cc(-c3ccccc3OC(C)C)nc3ccccc23)ccc1O	none (no result: TAG inh)
CCCn1cc(CN2CCC(C(=O)Nc3cccc(-c4cscn4)c3)CC2)c(C)n1	none (no result: TAG inh)
COc1ccc(C(=O)CC(Sc2ccccc2N)c2ccc(OC)cc2)cc1 (centres undefined)	none (no result: GSK3 alpha inh, GSK3B inh, LANA-H2B inh, STK33 inh, Hep lipid drop)
O=C(N/N=C/c1c(O)ccc2ccccc12)c1cccnc1	none (no result: TAG inh)
Cc1cc(/C=C2/C(=N)N3C(=NC2=O)SN=C3S(C)(=O)=O)c(C)n1-c1ccccc1F	none
O=C(O)Cc1ccc(N=Cc2c(O)ccc3ccccc23)cc1	STK33 inh 50 (no result: TAG inh)
O=C(O)CCNC(=O)CCCn1nnc2ccccc2c1=O	LANA-H2B inh 92
CCCCCCCCN1C(=O)N(C)C(N(O)C(=O)NC)C1(C)C (centres undefined)	none (no result: Hep lipid drop)
O=C(NCC1CCCO1)C1CCN(S(=O)(=O)c2cc(Cl)ccc2Cl)CC1 (centres undefined)	LANA-H2B inh 13 (no result: TAG inh)
O=Nc1c(O)c2ccccc2c2ccccc12	TAG inh 99 (no result: Hep lipid drop)
Cc1ccc(NC(=O)C2CC(=O)n3c(nc4ccccc43)N2)cc1C (centres undefined)	LANA-H2B inh 16.5
CC(NC(=O)CN1CCOCC1)c1ccc(F)cc1 (centres undefined)	none (no result: TAG inh)
C=CCn1c(N)c(C(=O)Nc2ccc(C)c(C)c2)c2nc3ccccc3nc21	TAG inh 53.6 (no result: Hep lipid drop)
Cc1cccn2c(=O)c3cc(C#N)c(=NC(=O)c4cccs4)n(CCCOC(C)C)c3nc12	none
NC(=O)C1CCCN(Cc2c(C(=O)N3CCc4ccccc4C3)nc3ccc(Cl)cn23)C1 (centres undefined)	LANA-H2B inh 99
COCCNc1nc(-c2ccccc2CO)c2sc(-c3ccccc3)cc2n1	TAG inh 50 (no result: GSK3 alpha inh, GSK3B inh, LANA-H2B inh, STK33 inh, Hep lipid drop)
Cc1ccc(CCNS(=O)(=O)c2ccc3c(c2)C(C)(C)C(=O)N3C)cc1	none
CSc1ccccc1NC(=O)Cn1ccsc1=N	LANA-H2B inh 10.7
Cc1ccsc1/C=C1\Oc2cc(O)ccc2C1=O	none (no result: GSK3 alpha inh, GSK3B inh, LANA-H2B inh, STK33 inh, Hep lipid drop)
CCC1CCCCN1CCCNC(=O)c1ccc(/C=C2/Sc3ccccc3NC2=O)cc1 (centres undefined)	none (no result: TAG inh)
COC(=O)c1ccc(COc2ccc(F)cc2)o1	Hep lipid drop 60.9 (no result: TAG inh)
C#CCOCCOCCOCCNc1nc(N2CCN(C(=O)CCCCCCCCCCNC(=O)[C@H](CO)n3cc(CCCCCN)nn3)CC2)nc(N2CCN(C(=O)CCCCCCCCCCNC(=O)[C@H](CCCN=C(N)N)n3cc(C[C@@H](C)CC)nn3)CC2)n1	none (no result: GSK3B inh, Hep lipid drop, TAG inh)
Cc1ccc(C(=O)OCC(=O)c2c[nH]c3ccccc23)cc1NC(=O)c1ccco1	LANA-H2B inh active
CCOc1ccccc1NC(=O)NCCN1CCCCC1	LANA-H2B inh 15
CCOc1cc(/C=C(\C#N)c2[nH]nc(N)c2C#N)ccc1O	STK33 inh 35 (no result: Hep lipid drop, TAG inh)
CO/N=C/C(=N\Nc1ccc(C)cc1)C(=O)c1ccc(OC)cc1	TAG inh 60
Cc1ccccc1NC(=S)/C(=C(\[O-])c1cc(C)n(Cc2ccccc2Cl)c1C)[n+]1ccccc1	none
O=C(Nc1ccc(Oc2ccc(C(F)(F)F)cn2)c(Cl)c1)C1CC1	none
C[C@]12CC[C@@H]3c4ccc(O)cc4CC[C@H]3[C@@H]1CCC2=O	LANA-H2B inh 40.2!
CCOC(=O)c1ncn2c1CN(C)C(=O)c1cc(F)ccc1-2	LANA-H2B inh 29!
Cc1cc2oc3cc(NCCC4CCCN4C)ccc3c(=O)c2cc1C (centres undefined)	none (no result: Hep lipid drop)
CSCCOC(=O)c1[nH]c2c(c1C)C(=O)CC(c1ccco1)C2 (centres undefined)	Hep lipid drop inconclusive, TAG inh 56
COc1ccc(OC)c(S(=O)(=O)N2CCC(C(=O)NC3CCCCC3)CC2)c1	none (no result: TAG inh)
